# Data as given in ChEMBL document CHEMBL1629587, “Discovery of a small-molecule inhibitor of {beta}-1,6-glucan synthesis” (2009).
# Calls of active or inactive are those of the source. The rule behind the calls is not given here.
# Assays:
# Aspergillus flavus = test: Antifungal activity against Aspergillus flavus ATCC 64025 after 24 hrs by microdilution method; assay type: functional; settings: ATCC 64025, 24 h
# Method in brief: (§1)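 CLSI broth microdilution run at 30°C instead of standard temperature; starting inoculum 1 × 10^3 to 3 × 10^3 cells/ml; DMSO under 1% final. Endpoints: MIC-0 = lowest concentration giving an optically clear well; MIC-2 = 50% drop versus drug-free control in absorbance at 570 nm with alamar blue redox indicator, used because treated cells clump.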
# Nakaseomyces glabratus [1] = test: Induction of multibudding phenotype in Candida glabrata IFO0622 after 18 hrs by microscopy; assay type: functional, organism-based
# Method in brief: (§2)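 Exponential-phase cells suspended in RPMI 1640 with or without drug (2 μg/ml shown), shaken gently 18 h at 30°C, fixed in 3% glutaraldehyde in 0.1 M phosphate buffer, inspected by inverted light microscopy.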
# Aspergillus sp. = test: Antifungal activity against Aspergillus sp. at 32 ug/ml after 24 hrs by microdilution method; assay type: functional, organism-based; method in brief: as §1
# Escherichia coli = test: Antibacterial activity against Escherichia coli NIHJ; assay type: functional
# Candida tropicalis = test: Fungicidal activity against Candida tropicalis TIMM0313 after 24 hrs by microdilution method; assay type: functional; settings: TIMM0313, 24 h
# Method in brief: (§3)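 Fungicidal concentration: after the MIC plate read, 4 μl from each well transferred into 200 μl MOPS-buffered RPMI, incubated 24 h at 30°C; MFC = lowest drug concentration with no visible growth.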
# Nakaseomyces glabratus [2] = test: Fungicidal activity against Candida glabrata IFO0622 after 24 hrs by microdilution method; assay type: functional; settings: IFO0622, 24 h; method in brief: as §3
# Saccharomyces cerevisiae [3] = test: Fungicidal activity against Saccharomyces cerevisiae CT-2a mutant after 24 hrs by microdilution method; assay type: functional
# Saccharomyces cerevisiae [4] = test: […] activity against Saccharomyces cerevisiae AY-10 transformed with pRS416-13 carrying ADP1 gene after 24 hrs by microdilution method; assay type: functional; settings: AY-10, 24 h
# Trichosporon asahii [5] = test: Antifungal activity against Trichosporon asahii ATCC 90039 after 24 hrs by microdilution method; assay type: functional; settings: ATCC 90039, 24 h; method in brief: as §1
# Candida albicans [6] = test: Inhibition of hyphal elongation of Candida albicans ATCC 24433 at 16 ug/ml after 6 hrs by microscopy; assay type: functional, organism-based
# Method in brief: (§4)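 Hyphae induced in HFM-7 medium (Lee's medium also used) on type I collagen-coated wells, drug 0, 1, 4 or 16 μg/ml; static culture at 37°C, viewed by light microscopy after 6 h or 24 h.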
# Trichosporon asahii [7] = test: Antifungal activity against Trichosporon asahii ATCC 90039 at 32 ug/ml after 24 hrs by microdilution method; assay type: functional, organism-based; method in brief: as §1
# Nakaseomyces glabratus [8] = test: Fungistatic activity aganist Candida glabrata IFO0622assessed as growth inhibition at 1 to 16 ug/ml by time-kill study; assay type: functional, organism-based; settings: IFO0622
# Method in brief: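 Exponentially growing cells suspended at 1 × 10^4 cells/ml in RPMI 1640 with or without drug, shaken gently at 30°C; samples taken at 2, 4, 8, 24 and 48 h, diluted and spread on SDA, colonies counted after overnight incubation at 30°C to give viable cell numbers.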
# Candida albicans [9] = test: Inhibition of hyphal elongation of Candida albicans ATCC 24433 at 1 ug/ml after 24 hrs by microscopy; assay type: functional, organism-based; method in brief: as §4
# Clavispora lusitaniae = test: Antifungal activity against Candida lusitaniae ATCC 200951 after 24 hrs by microdilution method; assay type: functional; settings: ATCC 200951, 24 h; method in brief: as §1
# Saccharomyces cerevisiae [10] = test: Inhibition of chitin synthesis in Saccharomyces cerevisiae AY-10 assessed as reduction in [14C]glucose incorporation at 0.078 to 1.25 ug/ml after 3 hrs; assay type: functional, organism-based
# Method in brief: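 Exponential cells in RPMI 1640 at A595 about 0.6, pulse-labelled with [14C]glucose 2 μCi/ml plus drug at 30°C, sampled at 1 and 3 h. Cell wall fractionated: mannan from 3% NaOH extracts at 80°C by Fehling's reaction; residue digested with Zymolyase 100T (1 mg/ml), insoluble part = chitin; β-1,3-glucan = total glucan minus dialysed β-1,6-glucan. Scintillation counting; % change versus untreated.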
# Kluyveromyces marxianus = test: Antifungal activity against Candida kefyr ATCC 46764 after 24 hrs by microdilution method; assay type: functional; settings: ATCC 46764, 24 h; method in brief: as §1
# Saccharomyces cerevisiae [11] = test: Fungicidal activity against Saccharomyces cerevisiae AY-10-R11 mutant after 24 hrs by microdilution method; assay type: functional; settings: AY-10-R11, 24 h
# Saccharomyces cerevisiae [12] = test: Induction of multibudding phenotype in Saccharomyces cerevisiae YPH500 after 18 hrs by microscopy; assay type: functional, organism-based; method in brief: as §2
# Nakaseomyces glabratus [13] = test: Antifungal activity against Candida glabrata ATCC 200918 after 24 hrs by microdilution method; assay type: functional; settings: ATCC 200918, 24 h; method in brief: as §1
# Saccharomyces cerevisiae [14] = test: […] activity against Saccharomyces cerevisiae AY-10 after 24 hrs by microdilution method; assay type: functional; settings: AY-10, 24 h
# Saccharomyces cerevisiae [15] = test: Fungicidal activity against Saccharomyces cerevisiae AY-10-R4 mutant after 24 hrs by microdilution method; assay type: functional; settings: AY-10-R4, 24 h
# Aspergillus fumigatus = test: Antifungal activity against Aspergillus fumigatus ATCC 36607 after 24 hrs by microdilution method; assay type: functional; settings: ATCC 36607, 24 h; method in brief: as §1
# Candida albicans [16] = test: Antifungal activity against Candida albicans ATCC MYA-573 after 24 hrs by microdilution method; assay type: functional; settings: ATCC MYA-573, 24 h; method in brief: as §1
# Candida albicans [17] = test: Induction of multibudding phenotype in Candida albicans ATCC 24433 after 18 hrs by microscopy; assay type: functional, organism-based; method in brief: as §2
# Aspergillus terreus = test: Antifungal activity against Aspergillus terreus ATCC 28301 after 24 hrs by microdilution method; assay type: functional; settings: ATCC 28301, 24 h; method in brief: as §1
# Pichia kudriavzevii = test: Antifungal activity against Candida krusei TIMM0269 after 24 hrs by microdilution method; assay type: functional; settings: TIMM0269, 24 h; method in brief: as §1
# Candida parapsilosis = test: Antifungal activity against Candida parapsilosis IFO1396 after 24 hrs by microdilution method; assay type: functional; settings: Lodderomyces parapsilosis, IFO1396, 24 h; method in brief: as §1
# Saccharomyces cerevisiae [18] = test: Fungicidal activity against Saccharomyces cerevisiae YPH500 after 24 hrs by microdilution method; assay type: functional; settings: YPH500, 24 h; method in brief: as §3
# Candida albicans [19] = test: Inhibition of hyphal elongation of Candida albicans ATCC 24433 at 16 ug/ml after 24 hrs by microscopy; assay type: functional, organism-based; method in brief: as §4
# Saccharomyces cerevisiae [20] = test: Antifungal activity against Saccharomyces cerevisiae YPH500 after 24 hrs by microdilution method; assay type: functional; settings: YPH500, 24 h
# Method in brief: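 CLSI broth microdilution, incubated at 30°C, starting inoculum 1 × 10^3 to 3 × 10^3 cells/ml; drugs from DMSO, final DMSO below 1%. MIC-0 is the lowest concentration giving an optically clear well. MIC-2 is read with alamar blue as a 50% drop in A570 versus the drug-free control; both endpoints were recorded.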
# Cryptococcus neoformans = test: Antifungal activity against Cryptococcus neoformans ATCC 90112 after 24 hrs by microdilution method; assay type: functional; settings: ATCC 90112, 24 h; method in brief: as §1
# Saccharomyces cerevisiae [21] = test: […] activity against Saccharomyces cerevisiae AY-10 transformed with pRS416-31 carrying KRE6 gene after 24 hrs by microdilution method; assay type: functional; settings: AY-10, 24 h
smiles,measurement,setting,value
CCc1c(C)c(C#N)c2nc3ccccc3n2c1NCCN(CC)CC,MIC,Aspergillus flavus,> 32 µg/mL
same,MIC50,Aspergillus flavus,> 32 µg/mL
same,Activity,Nakaseomyces glabratus [1],Active
same,Activity,Aspergillus sp.,inactive
same,MIC,Escherichia coli,> 32 µg/mL
same,MFC,Candida tropicalis,> 32 µg/mL
same,MFC,Nakaseomyces glabratus [2],32 µg/mL
same,MIC,Saccharomyces cerevisiae [3],> 64 µg/mL
same,MIC,Saccharomyces cerevisiae [4],4 µg/mL
same,MIC,Trichosporon asahii [5],> 32 µg/mL
same,MIC50,Trichosporon asahii [5],> 32 µg/mL
same,inhibition,Candida albicans [6],Active
same,Activity,Trichosporon asahii [7],inactive
same,Activity,Nakaseomyces glabratus [8],Dose-dependent effect
same,inhibition,Candida albicans [9],Active
same,MIC,Clavispora lusitaniae,16 µg/mL
same,MIC50,Clavispora lusitaniae,8 µg/mL
same,inhibition,Saccharomyces cerevisiae [10],inactive
same,MIC,Kluyveromyces marxianus,2 µg/mL
same,MIC50,Kluyveromyces marxianus,1 µg/mL
same,MIC,Saccharomyces cerevisiae [11],8 µg/mL
same,Activity,Saccharomyces cerevisiae [12],Active
same,MIC,Nakaseomyces glabratus [13],4 µg/mL
same,MIC50,Nakaseomyces glabratus [13],4 µg/mL
same,MIC,Saccharomyces cerevisiae [14],2 µg/mL
same,MIC,Saccharomyces cerevisiae [15],8 µg/mL
same,MIC,Aspergillus fumigatus,> 32 µg/mL
same,MIC50,Aspergillus fumigatus,> 32 µg/mL
same,MIC,Candida albicans [16],32 µg/mL
same,MIC50,Candida albicans [16],16 µg/mL
same,Activity,Candida albicans [17],Active
same,MIC,Aspergillus terreus,> 32 µg/mL
same,MIC50,Aspergillus terreus,> 32 µg/mL
same,MIC,Pichia kudriavzevii,16 µg/mL
same,MIC50,Pichia kudriavzevii,8 µg/mL
same,MIC,Candida parapsilosis,> 32 µg/mL
same,MIC50,Candida parapsilosis,4 µg/mL
same,MFC,Saccharomyces cerevisiae [18],> 32 µg/mL
same,inhibition,Candida albicans [19],Active
same,MIC,Saccharomyces cerevisiae [20],2 µg/mL
same,MIC50,Saccharomyces cerevisiae [20],1 µg/mL
same,MIC,Cryptococcus neoformans,> 32 µg/mL
same,MIC50,Cryptococcus neoformans,> 32 µg/mL
same,MIC,Saccharomyces cerevisiae [21],32 µg/mL
